Laboratory results from ChEMBL document CHEMBL2016553, “Design and synthesis of 3-(4,5,6,7-tetrahydro-3H-imidazo[4,5-c]pyridin-2-yl)-1H-quinolin-2-ones as VEGFR-2 kinase inhibitors” (Bioorg Med Chem Lett, 2012).
pIC50: −log10 of the molar value.

How the values were obtained:
[1] = target: T1, Vascular endothelial growth factor receptor 2 (Homo sapiens, UniProt P35968); experiment: Inhibition of recombinant VEGFR-2 kinase domain by homogeneous time-resolved fluorescence assay
[2] = target: T1, Vascular endothelial growth factor receptor 2; experiment: Inhibition of VEGFR-2 kinase
How it was run: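 HTRF KinEASE assay with recombinant VEGFR-2 kinase domain. Enzyme, ATP and substrate levels were optimised per kit. TR-FRET signal read after detection reagents. IC50 from dose–response curves.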

CYP1A2 = target: T2, CYP1A2 (Homo sapiens, UniProt P05177); experiment: Inhibition of recombinant human CYP1A2 assessed as remaining activity at 10 uM after 20 mins by fluorescence assay; type: ADME; details: read-out: Activity
T2 sequence (P05177 whole entry): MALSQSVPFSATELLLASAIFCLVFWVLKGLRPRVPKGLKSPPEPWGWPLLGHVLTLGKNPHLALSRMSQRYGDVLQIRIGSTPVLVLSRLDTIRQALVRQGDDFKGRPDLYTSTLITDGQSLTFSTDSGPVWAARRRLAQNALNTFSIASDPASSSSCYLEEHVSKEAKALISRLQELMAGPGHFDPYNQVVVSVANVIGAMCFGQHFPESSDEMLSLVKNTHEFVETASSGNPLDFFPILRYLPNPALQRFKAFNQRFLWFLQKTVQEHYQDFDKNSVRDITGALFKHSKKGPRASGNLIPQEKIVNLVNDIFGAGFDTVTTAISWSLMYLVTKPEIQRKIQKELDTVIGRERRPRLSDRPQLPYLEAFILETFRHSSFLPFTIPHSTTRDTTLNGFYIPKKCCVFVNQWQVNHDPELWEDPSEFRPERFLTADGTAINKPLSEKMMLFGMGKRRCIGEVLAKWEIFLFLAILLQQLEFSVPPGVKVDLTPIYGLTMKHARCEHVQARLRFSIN

CYP3A4 = CYP3A4 (Homo sapiens, UniProt P08684); experiment: Inhibition of recombinant human CYP3A4 assessed as remaining activity at 10 uM after 20 mins by fluorescence assay; type: ADME; details: read-out: Activity
CYP2C9 = CYP2C9 (Homo sapiens, UniProt P11712); experiment: Inhibition of recombinant human CYP2C9 assessed as remaining activity at 10 uM after 20 mins by fluorescence assay; type: ADME; details: read-out: Activity
CYP2C19 = CYP2C19 (Homo sapiens, UniProt P33261); experiment: Inhibition of recombinant human CYP2C19 assessed as remaining activity at 10 uM after 20 mins by fluorescence assay; type: ADME; details: read-out: Activity
CYP2D6 = CYP2D6 (Homo sapiens, UniProt P10635); experiment: Inhibition of recombinant human CYP2D6 assessed as remaining activity at 10 uM after 20 mins by fluorescence assay; type: ADME; details: read-out: Activity
[3] = Metabolic stability in human liver microsomes assessed as compound remaining at 10 uM after 30 mins by LC/MS/MS method; type: ADME, Microsome; details: read-out: Stability
HUVEC [4] = experiment: Antiproliferative activity against Vegf-stimulated HUVEC at 0.1 uM after 24 hrs by WST-1 assay relative to control; type: functional, Homo sapiens
How it was run: (§1)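 Pooled HUVECs grown in 1:1 EBM-2 with EGM-2 supplements, used at passage eight or lower. Seeded at 10,000 cells/well on collagen type I-coated plates. After 24 h, treated 24 h with rhVEGF (20 ng/mL) plus compound. Proliferation read by Premix WST-1 assay.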

HUVEC [5] = experiment: Antiproliferative activity against Vegf-stimulated HUVEC at 1 uM after 24 hrs by WST-1 assay relative to control; type: functional, Homo sapiens; how it was run: as §1
HUVEC [6] = experiment: Antiproliferative activity against Vegf-stimulated HUVEC at 10 uM after 24 hrs by WST-1 assay relative to control; type: functional, Homo sapiens; how it was run: as §1
HUVEC [7] = experiment: Antiangiogenic activity in HUVEC assessed as tube formation at 1 uM after 16 to 18 hrs by microscopy relative to control; type: functional, Homo sapiens
How it was run: (§2)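 Pooled HUVECs seeded at 40,000/well on wells coated with a 1:1 mix of Matrigel (10 mg/mL) and EBM-2/EGM-2 medium, coating set 1 h at 37 °C. Cells incubated 16–18 h, then fixed. Tube formation imaged by camera and quantified by image analysis.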

HUVEC [8] = experiment: Antiangiogenic activity in HUVEC assessed as tube formation at 10 uM after 16 to 18 hrs by microscopy relative to control; type: functional, Homo sapiens; how it was run: as §2
[9] = Metabolic stability in human liver microsomes assessed as compound remaining at 2 uM after 30 mins by LC/MS/MS method; type: ADME, Microsome; details: read-out: Stability
How it was run: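 Human liver microsomes (0.5 mg/ml) in 100 mM potassium phosphate pH 7.4, test compound final 2 µM. Pre-incubated 5 min at 37 °C, then started with NADPH regenerating solution. Stopped at a single 30 min point with 3 volumes ice-cold acetonitrile containing imipramine (80 ng/ml) as internal standard. Samples vortexed, centrifuged and analysed by LC/MS/MS.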

Chain of CYP2C19 (P33261 whole entry): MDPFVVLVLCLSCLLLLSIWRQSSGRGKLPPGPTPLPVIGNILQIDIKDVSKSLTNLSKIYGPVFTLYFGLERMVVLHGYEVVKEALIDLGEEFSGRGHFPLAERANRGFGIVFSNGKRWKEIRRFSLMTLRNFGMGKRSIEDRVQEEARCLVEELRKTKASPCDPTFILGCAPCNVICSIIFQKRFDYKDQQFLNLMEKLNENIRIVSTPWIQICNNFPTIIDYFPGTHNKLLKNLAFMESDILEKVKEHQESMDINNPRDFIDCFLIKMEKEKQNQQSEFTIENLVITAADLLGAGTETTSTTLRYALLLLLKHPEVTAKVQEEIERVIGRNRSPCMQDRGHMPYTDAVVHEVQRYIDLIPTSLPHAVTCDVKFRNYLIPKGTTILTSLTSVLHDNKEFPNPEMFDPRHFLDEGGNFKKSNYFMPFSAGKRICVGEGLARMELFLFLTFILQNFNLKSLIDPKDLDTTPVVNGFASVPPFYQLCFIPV
Chain of CYP2D6 (P10635 whole entry): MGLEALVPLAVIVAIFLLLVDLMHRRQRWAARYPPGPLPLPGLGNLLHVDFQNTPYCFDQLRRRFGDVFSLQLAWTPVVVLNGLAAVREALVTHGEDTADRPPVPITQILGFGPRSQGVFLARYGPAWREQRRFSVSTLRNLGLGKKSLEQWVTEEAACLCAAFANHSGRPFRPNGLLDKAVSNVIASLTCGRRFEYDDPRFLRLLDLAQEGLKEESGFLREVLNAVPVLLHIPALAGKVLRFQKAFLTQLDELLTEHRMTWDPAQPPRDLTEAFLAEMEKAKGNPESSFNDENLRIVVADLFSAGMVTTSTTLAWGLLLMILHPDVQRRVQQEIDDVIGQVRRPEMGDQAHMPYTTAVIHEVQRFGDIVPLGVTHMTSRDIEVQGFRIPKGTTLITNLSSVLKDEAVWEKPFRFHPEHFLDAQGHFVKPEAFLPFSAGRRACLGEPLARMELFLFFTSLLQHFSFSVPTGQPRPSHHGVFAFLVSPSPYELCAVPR
T1 sequence (P35968 whole entry, the tested form may be a part): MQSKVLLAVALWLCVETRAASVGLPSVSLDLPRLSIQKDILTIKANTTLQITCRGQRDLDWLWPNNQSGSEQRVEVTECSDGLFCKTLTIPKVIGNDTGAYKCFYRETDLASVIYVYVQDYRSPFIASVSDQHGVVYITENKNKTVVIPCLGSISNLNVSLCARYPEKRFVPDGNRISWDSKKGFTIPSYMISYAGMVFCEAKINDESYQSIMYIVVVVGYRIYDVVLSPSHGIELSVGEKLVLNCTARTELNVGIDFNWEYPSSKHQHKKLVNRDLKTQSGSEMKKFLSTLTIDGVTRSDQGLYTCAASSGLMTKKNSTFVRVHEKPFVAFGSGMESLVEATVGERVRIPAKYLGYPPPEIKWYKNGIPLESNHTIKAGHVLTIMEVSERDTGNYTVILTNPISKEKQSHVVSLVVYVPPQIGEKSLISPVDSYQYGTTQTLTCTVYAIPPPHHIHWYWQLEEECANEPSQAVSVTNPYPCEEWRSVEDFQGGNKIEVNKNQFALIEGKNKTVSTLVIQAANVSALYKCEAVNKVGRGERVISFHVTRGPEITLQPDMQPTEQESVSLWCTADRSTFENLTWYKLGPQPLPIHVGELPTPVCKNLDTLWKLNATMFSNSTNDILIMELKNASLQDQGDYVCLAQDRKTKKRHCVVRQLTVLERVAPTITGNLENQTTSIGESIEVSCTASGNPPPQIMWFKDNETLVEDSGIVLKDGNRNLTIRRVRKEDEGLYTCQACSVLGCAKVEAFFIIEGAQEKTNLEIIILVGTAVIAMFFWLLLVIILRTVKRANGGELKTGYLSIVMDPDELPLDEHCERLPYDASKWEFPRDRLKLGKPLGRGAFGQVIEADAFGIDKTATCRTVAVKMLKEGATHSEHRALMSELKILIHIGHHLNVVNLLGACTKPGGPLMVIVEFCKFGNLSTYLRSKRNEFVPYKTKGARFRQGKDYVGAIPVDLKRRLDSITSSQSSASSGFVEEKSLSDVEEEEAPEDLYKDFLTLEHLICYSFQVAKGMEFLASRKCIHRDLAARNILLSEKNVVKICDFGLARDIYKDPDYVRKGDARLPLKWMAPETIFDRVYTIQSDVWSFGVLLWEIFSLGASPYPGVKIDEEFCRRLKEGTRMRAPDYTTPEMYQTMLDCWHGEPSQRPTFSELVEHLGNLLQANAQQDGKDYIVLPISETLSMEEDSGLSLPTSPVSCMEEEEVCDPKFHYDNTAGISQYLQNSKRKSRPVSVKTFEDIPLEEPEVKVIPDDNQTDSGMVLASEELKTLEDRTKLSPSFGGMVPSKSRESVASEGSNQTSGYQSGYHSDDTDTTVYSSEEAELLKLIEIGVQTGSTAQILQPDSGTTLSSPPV
Chain of CYP3A4 (P08684 whole entry): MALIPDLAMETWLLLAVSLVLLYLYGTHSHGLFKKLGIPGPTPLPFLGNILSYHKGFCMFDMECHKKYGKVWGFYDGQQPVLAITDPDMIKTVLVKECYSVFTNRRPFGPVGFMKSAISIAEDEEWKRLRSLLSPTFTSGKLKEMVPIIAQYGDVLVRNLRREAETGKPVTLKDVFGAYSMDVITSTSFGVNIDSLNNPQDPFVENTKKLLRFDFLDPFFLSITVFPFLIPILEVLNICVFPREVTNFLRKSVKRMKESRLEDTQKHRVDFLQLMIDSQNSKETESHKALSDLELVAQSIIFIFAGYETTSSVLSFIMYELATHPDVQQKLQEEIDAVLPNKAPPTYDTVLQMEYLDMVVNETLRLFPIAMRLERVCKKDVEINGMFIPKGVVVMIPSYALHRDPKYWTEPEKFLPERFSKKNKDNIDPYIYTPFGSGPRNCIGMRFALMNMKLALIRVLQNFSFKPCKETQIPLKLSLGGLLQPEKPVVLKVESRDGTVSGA
Chain of CYP2C9 (P11712 whole entry): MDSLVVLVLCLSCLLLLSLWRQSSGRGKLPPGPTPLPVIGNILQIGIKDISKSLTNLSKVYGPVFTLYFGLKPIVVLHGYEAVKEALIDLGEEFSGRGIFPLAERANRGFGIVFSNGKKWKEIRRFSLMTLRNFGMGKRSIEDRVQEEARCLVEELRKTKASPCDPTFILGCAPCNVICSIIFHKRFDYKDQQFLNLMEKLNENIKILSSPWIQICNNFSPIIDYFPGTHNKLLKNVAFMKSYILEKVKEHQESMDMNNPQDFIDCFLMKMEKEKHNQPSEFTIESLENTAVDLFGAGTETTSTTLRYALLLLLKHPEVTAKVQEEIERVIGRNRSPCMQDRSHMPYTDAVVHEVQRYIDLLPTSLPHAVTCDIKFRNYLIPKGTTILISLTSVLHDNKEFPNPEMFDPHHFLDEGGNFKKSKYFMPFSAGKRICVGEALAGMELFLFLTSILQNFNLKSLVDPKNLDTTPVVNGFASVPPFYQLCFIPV

## CN1CCc2nc(-c3cc4ccccc4[nH]c3=O)[nH]c2C1
[1]
  pIC50: 6.00
[2]
  pIC50: 6.00

## O=c1[nH]c2ccccc2cc1-c1nc2c([nH]1)CN(Cc1ccccc1)CC2
[1]
  pIC50: 5.22

## O=C(OCc1ccccc1)N1CCc2nc(-c3cc4ccccc4[nH]c3=O)[nH]c2C1
[1]
  pIC50: 6.22

## O=c1[nH]c2ccccc2cc1-c1nc2c([nH]1)CN(C1CCNCC1)CC2
[1]
  pIC50: 5.30

## O=C(c1cccnc1)N1CCc2nc(-c3cc4ccccc4[nH]c3=O)[nH]c2C1
[1]
  pIC50: 6.70

## O=C(c1cccnc1)N1CCc2nc(-c3cc4c(F)cccc4[nH]c3=O)[nH]c2C1
[1]
  pIC50: 6.22

## O=C(c1cccnc1)N1CCc2nc(-c3cc4cc(F)ccc4[nH]c3=O)[nH]c2C1
[1]
  pIC50: 9.00
CYP1A2
  activity at 20 min, 10 µM: 86%
CYP3A4
  activity at 20 min, 10 µM: 83%
CYP2C9
  activity at 20 min, 10 µM: 99%
CYP2C19
  activity at 20 min, 10 µM: 92%
CYP2D6
  activity at 20 min, 10 µM: 67%
[3]
  remaining at 0.5 h, 10 µM: 96%

## O=C(c1ccncc1)N1CCc2nc(-c3cc4ccccc4[nH]c3=O)[nH]c2C1
[1]
  pIC50: 6.70

## O=C(c1ccncc1)N1CCc2nc(-c3cc4c(F)cccc4[nH]c3=O)[nH]c2C1
[1]
  pIC50: 6.10

## O=C(c1ccncc1)N1CCc2nc(-c3cc4cc(F)ccc4[nH]c3=O)[nH]c2C1
[1]
  pIC50: 9.52
CYP1A2
  activity at 20 min, 10 µM: 96%
CYP3A4
  activity at 20 min, 10 µM: 89%
CYP2C9
  activity at 20 min, 10 µM: 53%
CYP2C19
  activity at 20 min, 10 µM: 77%
CYP2D6
  activity at 20 min, 10 µM: 90%
[3]
  remaining at 0.5 h, 10 µM: 99%
HUVEC [4]
  Activity: 120%
HUVEC [5]
  Activity: 72%
HUVEC [6]
  Activity: 71%
HUVEC [7]
  Activity: 93%
HUVEC [8]
  Activity: 62%

## O=C(c1ccc(CN2CCCCC2)cc1)N1CCc2nc(-c3cc4ccccc4[nH]c3=O)[nH]c2C1
[1]
  pIC50: 8.89

## O=C(c1ccc(CN2CCCCC2)cc1)N1CCc2nc(-c3cc4cc(F)ccc4[nH]c3=O)[nH]c2C1
[1]
  pIC50: 8.31
CYP1A2
  activity at 20 min, 10 µM: 89%
CYP3A4
  activity at 20 min, 10 µM: 16%
CYP2C9
  activity at 20 min, 10 µM: 94%
CYP2C19
  activity at 20 min, 10 µM: 100%
CYP2D6
  activity at 20 min, 10 µM: 100%
[9]
  remaining at 0.5 h, 2 µM: 92%
HUVEC [4]
  Activity: 92.3%
HUVEC [5]
  Activity: 82%
HUVEC [6]
  Activity: 79%
HUVEC [7]
  Activity: 102%
HUVEC [8]
  Activity: 99%

## CCN(CC)CC(=O)N1CCc2nc(-c3cc4ccccc4[nH]c3=O)[nH]c2C1
[1]
  pIC50: 6.52

## O=C(CN1CCOCC1)N1CCc2nc(-c3cc4ccccc4[nH]c3=O)[nH]c2C1
[1]
  pIC50: 6.52

## O=C(CN1CCOCC1)N1CCc2nc(-c3cc4c(F)cccc4[nH]c3=O)[nH]c2C1
[1]
  pIC50: 5.96

## O=C(CN1CCOCC1)N1CCc2nc(-c3cc4cc(F)ccc4[nH]c3=O)[nH]c2C1
[1]
  pIC50: 8.37

## O=C(CN1CCOCC1)N1CCc2nc(-c3cc4cc(Cl)ccc4[nH]c3=O)[nH]c2C1
[1]
  pIC50: 7.46

## COc1ccc2[nH]c(=O)c(-c3nc4c([nH]3)CN(C(=O)CN3CCOCC3)CC4)cc2c1
[1]
  pIC50: 6.12

## CN1CCN(CC(=O)N2CCc3nc(-c4cc5ccccc5[nH]c4=O)[nH]c3C2)CC1
[1]
  pIC50: 6.52

## CN1CCN(CC(=O)N2CCc3nc(-c4cc5c(F)cccc5[nH]c4=O)[nH]c3C2)CC1
[1]
  pIC50: 5.98

## CN1CCN(CC(=O)N2CCc3nc(-c4cc5cc(F)ccc5[nH]c4=O)[nH]c3C2)CC1
[1]
  pIC50: 7.89

## CN1CCN(CC(=O)N2CCc3nc(-c4cc5cc(Cl)ccc5[nH]c4=O)[nH]c3C2)CC1
[1]
  pIC50: 7.72

## COc1ccc2[nH]c(=O)c(-c3nc4c([nH]3)CN(C(=O)CN3CCN(C)CC3)CC4)cc2c1
[1]
  pIC50: 5.96

## O=C(CN1CCCCC1)N1CCc2nc(-c3cc4ccccc4[nH]c3=O)[nH]c2C1
[1]
  pIC50: 7.80

## O=C(CN1CCCCC1)N1CCc2nc(-c3cc4c(F)cccc4[nH]c3=O)[nH]c2C1
[1]
  pIC50: 6.13

## O=C(CN1CCCCC1)N1CCc2nc(-c3cc4cc(F)ccc4[nH]c3=O)[nH]c2C1
[1]
  pIC50: 8.10

## O=C(CN1CCCCC1)N1CCc2nc(-c3cc4cc(Cl)ccc4[nH]c3=O)[nH]c2C1
[1]
  pIC50: 7.66

## COc1ccc2[nH]c(=O)c(-c3nc4c([nH]3)CN(C(=O)CN3CCCCC3)CC4)cc2c1
[1]
  pIC50: 6.55

## O=C(CN1CCCC1)N1CCc2nc(-c3cc4ccccc4[nH]c3=O)[nH]c2C1
[1]
  pIC50: 6.40

## O=C(Cc1ccccn1)N1CCc2nc(-c3cc4ccccc4[nH]c3=O)[nH]c2C1
[1]
  pIC50: 8.89

## O=C(Cc1ccccn1)N1CCc2nc(-c3cc4cc(F)ccc4[nH]c3=O)[nH]c2C1
[1]
  pIC50: 9.15

## O=C(Cc1ccncc1)N1CCc2nc(-c3cc4ccccc4[nH]c3=O)[nH]c2C1
[1]
  pIC50: 8.17

## O=C(Cc1ccncc1)N1CCc2nc(-c3cc4cc(F)ccc4[nH]c3=O)[nH]c2C1
[1]
  pIC50: 8.07
CYP1A2
  activity at 20 min, 10 µM: 58%
CYP3A4
  activity at 20 min, 10 µM: 33%
CYP2C9
  activity at 20 min, 10 µM: 28%
CYP2C19
  activity at 20 min, 10 µM: 35%
CYP2D6
  activity at 20 min, 10 µM: 21%
[3]
  remaining at 0.5 h, 10 µM: 93%

## O=C(Cc1ccncc1)N1CCc2nc(-c3cc4cc(Cl)ccc4[nH]c3=O)[nH]c2C1
[1]
  pIC50: 9.30

## Cc1cccc(NC(=O)N2CCc3nc(-c4cc5ccccc5[nH]c4=O)[nH]c3C2)c1
[1]
  pIC50: 8.68

## COc1ccc(NC(=O)N2CCc3nc(-c4cc5ccccc5[nH]c4=O)[nH]c3C2)cc1
[1]
  pIC50: 7.34
